Laboratory results: ChEMBL document CHEMBL1143141, “Regioselective synthesis and antitumor screening of some novel N-phenylpyrazole derivatives” (Bioorg Med Chem, 2008)
Converted amounts (≈) assume the structure as drawn.

Legend:
Ehrlich [1] = assay: Antitumor activity against mouse Ehrlich ascites carcinoma cells; format: functional, cell-based
Summary of the method: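 Ehrlich ascites carcinoma cell suspension was exposed to test compound at three levels (25, 50, 100) for 2 h. Nonviable cells were counted by trypan blue exclusion, using a 1:10 water dilution of a 1 g/100 ml dye stock. The IC50 was calculated against a saline control group. Doxorubicin served as positive control.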

Ehrlich [2] = assay: Antitumor activity against mouse Ehrlich ascites carcinoma cells at 100 ug/ml relative to doxorubicin after 2 hrs; format: functional
Summary of the method: (§1)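 Ehrlich ascites carcinoma cell suspension was exposed to compound for 2 h. Percent nonviable cells was scored by trypan blue dye exclusion. Potency was calculated from the percentage change relative to doxorubicin, which served as reference. Data are means with SE. Treated and control tubes were compared by one-way ANOVA with Duncan's multiple range test.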

Ehrlich [3] = assay: Antitumor activity against mouse Ehrlich ascites carcinoma cells at 50 ug/ml relative to doxorubicin after 2 hrs; format: functional; summary of the method: as §1
Ehrlich [4] = assay: Antitumor activity against mouse Ehrlich ascites carcinoma cells at 25 ug/ml relative to doxorubicin after 2 hrs; format: functional; summary of the method: as §1

SMILES | IC50 (Ehrlich [1]) [µg/mL] | Activity (Ehrlich [2]) [%] | Activity (Ehrlich [3]) [%] | Activity (Ehrlich [4]) [%]
CCOC(=O)c1nn(-c2ccc([N+](=O)[O-])cc2)cc1C(=O)c1c(C(=O)Nc2ccccc2)nn(-c2ccccc2)c1C |  | 0 | 0 | 0
Cc1c(C(=O)c2cn(-c3ccccc3)nc2-c2ccccc2)c(C(=O)Nc2ccccc2)nn1-c1ccccc1 |  | 0 | 0 | 0
CC(=O)c1nn(-c2ccc(C)cc2)cc1C(=O)c1c(C(=O)Nc2ccccc2)nn(-c2ccccc2)c1C | > 100 | 10 | 5 | 0
CCOC(=O)c1nn(-c2ccc(Br)cc2)cc1C(=O)c1c(C(=O)Nc2ccccc2)nn(-c2ccccc2)c1C | > 100 | 20 | 10 | 0
Cc1c(C(=O)/C=C/N(C)C)c(C(=O)Nc2ccccc2)nn1-c1ccccc1 | > 100 | 10 | 5 | 0
CCOC(=O)c1nn(-c2ccccc2)cc1C(=O)c1c(C(=O)Nc2ccccc2)nn(-c2ccccc2)c1C | > 100 | 10 | 0 | 0
CC(=O)c1c(C(=O)Nc2ccccc2)nn(-c2ccccc2)c1C |  | 0 | 0 | 0

Second part, led by results:

IC50 (Ehrlich [1]) [µg/mL] | SMILES | Activity (Ehrlich [2]) [%] | Activity (Ehrlich [3]) [%] | Activity (Ehrlich [4]) [%]
> 100 | CC(=O)c1nn(-c2ccccc2)cc1C(=O)c1c(C(=O)Nc2ccccc2)nn(-c2ccccc2)c1C | 20 | 5 | 0
> 100 | CC(=O)c1nn(-c2ccc(Br)cc2)cc1C(=O)c1c(C(=O)Nc2ccccc2)nn(-c2ccccc2)c1C | 25 | 15 | 0
100 (≈ 199 µM) | CC(=O)c1nn(-c2cccc(C)c2)cc1C(=O)c1c(C(=O)Nc2ccccc2)nn(-c2ccccc2)c1C | 20 | 10 | 0
70 (≈ 124 µM) | Cc1c(C(=O)c2cn(-c3ccccc3)nc2C(=O)Nc2ccccc2)c(C(=O)Nc2ccccc2)nn1-c1ccccc1 | 35 | 20 | 5
35 (≈ 64.4 µM) | COc1cccc2c1C(=O)c1c(O)c3c(c(O)c1C2=O)C[C@@](O)(C(=O)CO)C[C@@H]3O[C@H]1C[C@H](N)[C@H](O)[C@H](C)O1 [DOXORUBICIN] | 100 | 55 | 20
